Compound activity as filed in PubChem.
Sampled rows, rich in hits. Any-hit rate of the full collection: about 1.8%.
ABHD4 inh – inhibitors of mouse ABHD4; inhibition, % at 8.92 µM; 370,000 compounds, 0.54% hits; purified mABHD4, FP-Rh probe fluorescence polarization;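 active = inhibition exceeding the mean over every tested compound plus 3 SD, cut at about 30% in these data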;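 note: 0% = plate median of compound wells and 100% = S159A mutant with DMSO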
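Assay system: mABHD4 protein; medium: HEPES pH 7.0, NaCl, Pluronic buffer; dosing: 8.92 µM, single dose; schedule: 45 min + 60 min at 25 °C; signal: FP readout, ex 525 nm / em 598 nm; read-out: normalized percent inhibition of probe labeling; repeats: single replicate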
PME-1 inh – blocks human protein phosphatase methylesterase 1 | AID 2130 | inhibition, % at 5.9 µM | 320,000 compounds, 0.53% hits | recombinant PME-1, FP-Rh probe fluorescence polarization;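 active = inhibition above the campaign mean of all compounds plus 3 SD, cut at about 26% in these data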;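 note: competitive labeling of PME-1 active site by serine hydrolase directed probe; 0% = PME-1 with DMSO and 100% = wells lacking PME-1 enzyme; inhibitors block probe labeling so polarization falls and inhibition rises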
TCR CD3 inh – blocks the human TCR-CD3 interaction; TAMRA-labeled TCR probe fluorescence, biochemical; inhibition, % at 9.4 µM; 360,000 compounds, 0.37% hits; AID 651800;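 note: recombinant mutant TCR 2C K166C tagged with TAMRA read by polarization; 0% = receptor in buffer alone and 100% = receptor with positive control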
SIAE inh – human SIAE inhibition, primary screen | Q9HAT2 | SIAE FP-Rh probe binding, fluorescence polarization | inhibition, % at 9.66 µM | 370,000 compounds, 0.69% hits | AID 1053197;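 active = inhibition above a cutoff: mean of compounds within the control limits plus 3 SD of those, cut at about 17% in these data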;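 note: 0% = plate median of compound wells and 100% = probe without SIAE protein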
Target sequence (Q9HAT2 whole entry, looked up): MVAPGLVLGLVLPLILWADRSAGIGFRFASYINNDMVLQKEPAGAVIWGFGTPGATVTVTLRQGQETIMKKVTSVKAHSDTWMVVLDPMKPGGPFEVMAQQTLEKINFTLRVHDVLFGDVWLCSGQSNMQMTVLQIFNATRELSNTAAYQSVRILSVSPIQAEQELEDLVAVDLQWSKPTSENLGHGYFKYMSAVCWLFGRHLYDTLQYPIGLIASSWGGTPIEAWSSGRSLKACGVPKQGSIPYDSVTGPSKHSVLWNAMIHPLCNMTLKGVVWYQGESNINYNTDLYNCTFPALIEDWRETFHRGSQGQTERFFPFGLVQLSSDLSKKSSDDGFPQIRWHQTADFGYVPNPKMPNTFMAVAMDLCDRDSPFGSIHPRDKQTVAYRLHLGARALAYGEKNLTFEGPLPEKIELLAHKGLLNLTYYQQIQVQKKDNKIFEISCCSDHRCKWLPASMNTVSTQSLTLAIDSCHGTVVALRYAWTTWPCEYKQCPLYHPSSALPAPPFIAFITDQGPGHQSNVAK
HTRA1 inhibitor – HTRA1 (human) protease inhibition; Q92743; recombinant HTRA1, FP-rhodamine activity-based probe, fluorescence polarization; AID 504803; inhibition, % at 5.96 µM; 340,000 compounds, 0.5% hits; in the data active = inhibition above about 36%;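 note: 0% = enzyme with DMSO and 100% = wells lacking enzyme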
Fam108B counter – counter-screen for RBBP9 inhibitors: inhibitors of mouse Fam108B | recombinant Fam108B, FP-Rh probe fluorescence polarization | inhibition, % at 9.51 µM | 300,000 compounds, 0.33% hits | AID 1947;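 active = inhibition above the screen mean inhibition plus 3 SD, computed separately per campaign, cut at about 18% in these data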;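 note: inhibitors lower polarization as less probe binds the enzyme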
BSA TAMRA ctr – counter-screen for TCR-CD3 interaction inhibitors: BSA probe; TAMRA-labeled BSA probe fluorescence counterscreen; shares compounds with TCR CD3 inh; AID 652035; inhibition, % at 9.4 µM; 1,200 compounds, 10% hits; in the data active = inhibition above about 23%;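 note: 0% = buffer low control and 100% = reference high control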
TCR-CD3 inh conf – TCR-CD3 interaction inhibition, confirmation; shares compounds with TCR CD3 inh; inhibition, % at 9.4 µM; 1,200 compounds, 48% hits; TAMRA-labeled TCR probe fluorescence binding assay
ABHD4 confirm – ABHD4 (mouse) inhibition, FP confirmation; inhibition, % at 8.92 µM; AID 720658; 1,800 compounds, 55% hits; shares compounds with ABHD4 inh; purified mABHD4, FP-Rh probe fluorescence polarization;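 active = mean inhibition across replicates above the hit cutoff set in the primary screen, cut at about 30% in these data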;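 note: 0% = wild-type ABHD4 with DMSO and 100% = catalytically dead S159A mutant with DMSO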
The depositor's hits bear a star; · = no result shown. Cut-off read from the data, not from the text of the source, unless noted: active = inhibition above about 19%; inactive = the rest.

SMILES	ABHD4 inh	PME-1 inh	TCR CD3 inh	SIAE inh	HTRA1 inhibitor	Fam108B counter	BSA TAMRA ctr	TCR-CD3 inh conf	others
N#C/C(=C\c1cc(O)c(O)c(O)c1)C(N)=O	38.5*	-8.3	31.7*	0.1	17.9	1.7	-6.4	12.7	ABHD4 confirm=20.1
NC(=S)Nc1cccc2cccnc12	-4.0	0.0	6.1	2.5	-1.3	3.0	·	·
CCCN(CC(=O)Nc1ccccc1C)C(=O)COc1c(C)cccc1C	4.2	0.1	-0.5	-0.4	-5.0	·	·	·
CC1CCC2(CC1)CCN(CCCOC(=O)Nc1cccc(C(F)(F)F)c1)C2=O (configuration not stated)	5.9	·	·	-3.0	·	·	·	·
Cc1onc(-c2ccccc2Cl)c1C(=O)NCc1ccc2c(c1)cc(C)n2C	29.8*	23.1	34.1*	13.3	23.9	8.2	8.1	4.5	ABHD4 confirm=19.4
CC(=O)N1CCc2cc(S(=O)(=O)NC3CCN(C(=O)OCc4ccccc4)CC3)ccc21	0.9	·	·	-0.2	·	·	·	·
Cc1ccc(Nc2nc(N)nc(N)c2N=O)cc1Cl	7.9	·	-6.9	12.9	·	·	·	·
C#CCCCN([C@H](C(=O)OC)C(C)C)S(=O)(=O)c1ccccc1Br	-15.2	·	·	-2.9	·	·	·	·
COc1cc(C(=O)N/N=C/c2sc(N3CCOCC3)nc2-c2ccccc2)cc(OC)c1OC	-0.8	-33.7	-3.9	3.0	6.7	7.4	·	·
CCC(=O)Nc1ccc(/C(C)=N/NC(=O)c2c(-c3ccccc3Cl)noc2C)cc1	8.4	-2.4	21.4*	4.7	1.6	1.1	-0.9	1.2
COc1cc2cc3c(N)c(C(=O)Nc4sc(C)c(C)c4C#N)sc3nc2cc1OC	-10.1	-53.6	24.0*	-33.6	11.7	6.1	-14.4	2.7
O=C(NC(C(=O)N/N=C/c1cc([N+](=O)[O-])ccc1O)c1n[nH]c(=O)c2ccccc12)c1ccccc1 (configuration not stated)	22.8	48.7*	29.4*	-7.5	3.5	7.3	-4.8	37.7*
COc1cccc(/C=N/NC(=O)C(=O)N/N=C/c2cccc(OC)c2O)c1O	14.2	·	20.5*	-2.2	·	·	-8.4	18.5
CCCCCCCC(=O)OCC(O)CO (configuration not stated)	5.9	-1.3	8.7	-7.4	1.6	-4.0	·	·
COc1cc(NC(=O)c2ccccc2)c(C)cc1NC(=O)CSc1nnc(-c2ccccc2F)n1-c1ccc(C)cc1	-9.0	·	·	-0.7	·	·	·	·
O=C1C=CC(=O)c2c(O)c(N3CCN(CCO)CC3)c(Cl)c(O)c21	35.2*	·	62.8*	9.9	35.0	·	9.8	38.8*	ABHD4 confirm=78.6*
O=C(NC(C(=O)N/N=C/c1cccc2ccccc12)c1n[nH]c(=O)c2ccccc12)c1ccccc1 (configuration not stated)	-88.4	-48.1	8.6	-137.1	-71.7	-42.0	·	·
CC(=O)c1ccc(NC(=O)CN2C(=O)/C(=C/C(C)=C/c3ccccc3)SC2=S)cc1	-53.5	·	23.8*	-146.2	-31.2	·	16.7	49.2*
CCOC(=O)c1c2c(n(C)c1C)C(=O)C(=O)c1ccc(Br)cc1-2	1.9	25.2	-4.2	0.9	6.7	16.5	·	·
COc1ccc2c(c1)CN1C(=O)N(C3CCCC3)S(=O)(=O)CC21 (configuration not stated)	5.9	·	·	-7.6	·	·	·	·
CN(C(=O)c1cccc(S(=O)(=O)N2CCCC2)c1)C1CCCCC1	3.9	2.4	22.8*	5.1	2.3	·	6.0	0.6
Cc1ccc(/C=C/C(=O)c2cc(Br)ccc2OC(=O)c2ccco2)cc1	-11.2	-18.2	-0.8	-6.9	-9.3	-10.0	·	·
CCOc1ccc(-n2c(O)c(/C=N/NC(=O)C3COc4ccccc4O3)c3ccccc3c2=O)cc1 (configuration not stated)	19.6	5.1	20.3*	2.4	14.4	7.3	0.3	36.5*
CN(C)/C=C1\SC(=S)N(c2ccc(Br)cc2)C1=O	-73.3	-3.2	30.5*	5.4	-30.1	3.9	90.0*	76.0*
O=C(O)c1c[nH]c2c([N+](=O)[O-])cccc2c1=O	9.2	·	23.7*	1.3	3.6	·	-5.1	22.8*
SMILES	ABHD4 inh	PME-1 inh	TCR CD3 inh	SIAE inh	HTRA1 inhibitor	Fam108B counter	BSA TAMRA ctr	TCR-CD3 inh conf	others
CC(C)n1c(CNC(=O)c2ccccc2F)nnc1SCC(=O)c1ccc(F)cc1	11.1	·	10.8	4.2	5.9	·	·	·
NC(Cc1ccc(C(F)(F)F)cc1)c1csc(Nc2cc(Oc3ccccc3)ncn2)n1 (configuration not stated)	0.6	·	-7.3	-8.4	·	·	·	·
O=C(N/N=C/c1ccc(F)cc1)c1cc(-c2ccco2)nc2ccccc12	0.4	4.8	29.7*	9.9	12.8	6.1	-3.4	23.1*
O=C(/C=C/C(=O)N1CCc2ccccc2C1)N1CCc2ccccc2C1	-1.1	-9.1	-3.7	6.4	-14.4	3.7	·	·
CCCC#Cc1ccc(CC[C@H]2O[C@H]3CC[C@H](CO)O[C@H]3C[C@H]2NC(=O)CN2CCOCC2)cc1	3.6	·	·	1.6	·	·	·	·
C/C(=N\NC(=O)COc1cccc(C)c1)c1ccc2ccccc2c1O	48.9*	·	28.3*	-3.2	13.4	·	-14.3	15.6	ABHD4 confirm=45.9*
COc1ccc(NC(=O)NNC(=O)c2cc3ccccc3cc2O)cc1	-2.4	-3.5	24.7*	5.4	0.8	2.7	-8.1	22.1*
Cc1ccc(C(=O)NNC(=O)c2cc3ccccc3cc2O)cc1	15.9	15.7	24.1*	12.2	19.4	3.6	0.8	25.1*
CC(=O)c1sc(N/N=C/c2cccc(O)c2)nc1C	7.8	1.0	-0.3	0.8	0.0	4.0	·	·
O=C(N/N=C/c1ccncc1)c1cc([N+](=O)[O-])cc([N+](=O)[O-])c1O	31.8*	4.7	38.1*	2.6	33.8	15.5	3.8	48.3*	ABHD4 confirm=36.0*
CC(C)C[C@H]1COc2cccc(N3CCSCC3)c2S(=O)(=O)N1C	6.1	·	·	-2.6	·	·	·	·
CCOC(=O)N1N=C(C)CC1(O)c1ccccc1 (configuration not stated)	-0.8	3.8	3.4	-1.4	-3.3	-0.1	·	·
O=C1C(=Cc2ccco2)CCC1=Cc1ccco1	30.5*	·	45.4*	12.3	34.0	·	-6.5	17.2	ABHD4 confirm=6.4
CCOC(=O)c1c(Nc2ccccc2)sc(/C=C2\C=Nc3ccccc32)c1O	·	8.8	·	·	-30.3	5.1	·	·
CCC(C)(C)NC(=O)Cc1ccc(Cl)cc1	1.4	-3.1	33.0*	1.3	·	-1.1	-7.2	-0.9
COc1ccc(C(NC(C)=O)c2ccc3cccnc3c2O)c(OC)c1 (configuration not stated)	·	-3.1	·	·	26.8	2.6	·	·
Cc1ccccc1NC(=S)N/N=C/c1ccc(O)cc1O	34.1*	12.3	20.1*	14.4	34.7	6.1	-16.3	7.5	ABHD4 confirm=10.7
Cc1cc2cc(CNC(=O)NC3CCCCC3)ccc2n1C	14.3	-2.8	3.2	5.6	29.5	2.5	·	·
Nc1ccc(S(=O)(=O)NN=CC=Cc2ccccc2[N+](=O)[O-])cc1	-1.6	·	-1.1	0.6	-3.4	·	·	·
